The source made the active and inactive calls. The calls are words filed in the database; no cut-off is given here.
Columns and labels:
Escherichia coli [1] = experiment: Antibacterial activity against vancomycin-resistant ESBL-producing Escherichia coli E4 after 2 hrs; type: functional
Staphylococcus aureus [2] = experiment: Antibacterial activity against methicillin-resistant Staphylococcus aureus ATCC 43300 after 2 hrs; type: functional
Staphylococcus aureus [3] = experiment: Antibacterial activity against methicillin-resistant Staphylococcus aureus 358 after 2 hrs; type: functional
Priestia megaterium [4] = experiment: Antibacterial activity against Bacillus megaterium ATCC 14581 after 2 hrs; type: functional
Klebsiella pneumoniae [5] = experiment: Antibacterial activity against vancomycin-resistant ESBL-producing Klebsiella pneumoniae GF7 after 2 hrs; type: functional
Escherichia coli [6] = experiment: Antibacterial activity against Escherichia coli DH5alpha after 2 hrs; type: functional, DH5[alpha]
Enterococcus faecium [7] = experiment: Antibacterial activity against vancomycin-resistant Enterococcus faecium 354 after 2 hrs
Staphylococcus aureus [8] = experiment: Antibacterial activity against Staphylococcus aureus ATCC 12600 by microdilution susceptibility assay in presence of 75 mM of sodium chloride; type: functional
Summary of the method: (§1)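 Microdilution susceptibility assay in 10 mM sodium phosphate buffer, pH 7.4, with NaCl at 0, 75, 150 or 200 mM. Activity is expressed relative to the activity in buffer without NaCl, which is set to 1. Values are means with standard deviations of two independent experiments, each run in duplicate.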

Staphylococcus aureus [9] = experiment: Antibacterial activity against methicillin-resistant Staphylococcus aureus ATCC 33393 after 2 hrs; type: functional
Enterococcus faecalis = experiment: Antibacterial activity against vancomycin-resistant Enterococcus faecalis ATCC 51299 after 2 hrs; type: functional
Staphylococcus aureus [10] = experiment: Antibacterial activity against Staphylococcus aureus ATCC 12600 assessed as destruction and detachment of peripheral cell wall at 410 uM after 1.5 hrs by transmission electron microscopy; type: functional, organism-based
Summary of the method: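 S. aureus grown to OD₆₀₀ 0.1, washed twice in 10 mM sodium phosphate pH 7.4 with 1% tryptic soy broth, concentrated to OD₆₀₀ 3.0 (~10⁸ bacteria/ml). Incubated with peptide at 41 or 410 μM for 1.5 h at 37°C with rocking; solvent-only control. CFU plated as growth check. Rest fixed 2 h 1:1 with 10% glutaraldehyde, examined by transmission electron microscopy.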

Escherichia coli [11] = experiment: Antibacterial activity against Escherichia coli DH5alpha by microdilution susceptibility assay in presence of 200 mM of sodium chloride; type: functional, organism-based; conditions: DH5[alpha]
Summary of the method: (§2)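 Microdilution susceptibility assay in 10 mM sodium phosphate pH 7.4 with 0, 75, 150 or 200 mM NaCl. Activity relative to 0 mM NaCl (set to 1). Mean with standard deviation of two independent experiments, each in duplicate.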

Escherichia coli [12] = experiment: Antibacterial activity against Escherichia coli DH5alpha by microdilution susceptibility assay in presence of 75 mM of sodium chloride; type: functional, DH5[alpha]; summary of the method: as §1
Staphylococcus aureus [13] = experiment: Antibacterial activity against Staphylococcus aureus ATCC 12600 by microdilution susceptibility assay in presence of 200 mM of sodium chloride; type: functional, organism-based; summary of the method: as §2
Priestia megaterium [14] = experiment: Antibacterial activity against Bacillus megaterium ATCC 14581 by microdilution susceptibility assay in presence of 75 mM of sodium chloride; type: functional; summary of the method: as §1
Escherichia coli [15] = experiment: Antibacterial activity against vancomycin-resistant ESBL-producing Escherichia coli E9 after 2 hrs; type: functional
Klebsiella pneumoniae [16] = experiment: Antibacterial activity against vancomycin-resistant ESBL-producing Klebsiella pneumoniae ATCC 700603 after 2 hrs; type: functional
Enterococcus faecium [17] = experiment: Antibacterial activity against vancomycin-resistant Enterococcus faecium G71 after 2 hrs
Priestia megaterium [18] = experiment: Antibacterial activity against Bacillus megaterium ATCC 14581 by microdilution susceptibility assay in presence of 200 mM of sodium chloride; type: functional, organism-based; summary of the method: as §2
Enterococcus faecium [19] = experiment: Antibacterial activity against vancomycin-resistant Enterococcus faecium 356 after 2 hrs
[20] = Toxicity in human RBC assessed as hemolysis at 250 uM after 1 hr; type: cell-based; conditions: erythrocyte
Summary of the method: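 Human red blood cells were exposed to peptide serially diluted twofold from 250 μM in 50 mM sodium phosphate-150 mM NaCl, pH 7.4, for 1 h. Distilled water gave maximal lysis; buffer with peptide solvent gave spontaneous lysis. Absorbance of diluted supernatants was read at 405 nm. Values are means of two independent experiments, each in duplicate.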

Staphylococcus aureus [21] = experiment: Antibacterial activity against methicillin-resistant Staphylococcus aureus after 2 hrs
Enterococcus faecium [22] = experiment: Antibacterial activity against vancomycin-resistant Enterococcus faecium G70 after 2 hrs
Klebsiella pneumoniae [23] = experiment: Antibacterial activity against vancomycin-resistant ESBL-producing Klebsiella pneumoniae GF1 after 2 hrs; type: functional
Staphylococcus aureus [24] = experiment: Antibacterial activity against methicillin-resistant Staphylococcus aureus 344 after 2 hrs; type: functional
Staphylococcus aureus [25] = experiment: Antibacterial activity against Staphylococcus aureus ATCC 12600 after 2 hrs; type: functional

H-KPWRFRRAIRRVRWRKVAPYIPFVVKTVGKK-OH
LD90 (Escherichia coli [1]): 0.1 µM
MBC (Escherichia coli [1]; Escherichia coli, E4, 2 h): 0.4 µM
LD90 (Staphylococcus aureus [2]): 0.2 µM
MBC (Staphylococcus aureus [2]; Staphylococcus aureus, ATCC 43300, 2 h): 0.4 µM
LD90 (Staphylococcus aureus [3]): 0.2 µM
MBC (Staphylococcus aureus [3]; Staphylococcus aureus, 358, 2 h): 0.4 µM
LD90 (Priestia megaterium [4]): 0.01 µM
MBC (Priestia megaterium [4]; Priestia megaterium, ATCC 14581, 2 h): 0.1 µM
LD90 (Klebsiella pneumoniae [5]): 0.2 µM
MBC (Klebsiella pneumoniae [5]; Klebsiella pneumoniae, GF7, 2 h): 0.4 µM
LD90 (Escherichia coli [6]): 0.1 µM
MBC (Escherichia coli [6]; Escherichia coli, DH5[alpha], 2 h): 0.2 µM
LD90 (Enterococcus faecium [7]): 0.2 µM
MBC (Enterococcus faecium [7]; Enterococcus faecium, 354, 2 h): 0.4 µM
fold change (FC) (Staphylococcus aureus [8]): 4
LD90 (Staphylococcus aureus [9]): 0.2 µM
MBC (Staphylococcus aureus [9]; Staphylococcus aureus, ATCC 33393, 2 h): 0.4 µM
LD90 (Enterococcus faecalis): 0.8 µM
MBC (Enterococcus faecalis; Enterococcus faecalis, ATCC 51299, 2 h): 1.6 µM
Activity (Staphylococcus aureus [10]): Active
Activity (Escherichia coli [11]): Active
fold change (FC) (Escherichia coli [12]): 2
Activity (Staphylococcus aureus [13]): Active
fold change (FC) (Priestia megaterium [14]): 4
LD90 (Escherichia coli [15]): 0.05 µM
MBC (Escherichia coli [15]; Escherichia coli, E9, 2 h): 0.2 µM
LD90 (Klebsiella pneumoniae [16]): 0.2 µM
MBC (Klebsiella pneumoniae [16]; Klebsiella pneumoniae, ATCC 700603, 2 h): 0.8 µM
LD90 (Enterococcus faecium [17]): 0.2 µM
MBC (Enterococcus faecium [17]; Enterococcus faecium, G71, 2 h): 0.4 µM
Activity (Priestia megaterium [18]): Active
LD90 (Enterococcus faecium [19]): 0.2 µM
MBC (Enterococcus faecium [19]; Enterococcus faecium, 356, 2 h): 0.8 µM
Activity [20]: Non-toxic
LD90 (Staphylococcus aureus [21]): 0.2 µM
MBC (Staphylococcus aureus [21]; Staphylococcus aureus, 2 h): 0.8 µM
LD90 (Enterococcus faecium [22]): 0.2 µM
MBC (Enterococcus faecium [22]; Enterococcus faecium, G70, 2 h): 0.4 µM
LD90 (Klebsiella pneumoniae [23]): 0.2 µM
MBC (Klebsiella pneumoniae [23]; Klebsiella pneumoniae, GF1, 2 h): 0.4 µM
LD90 (Staphylococcus aureus [24]): 0.2 µM
MBC (Staphylococcus aureus [24]; Staphylococcus aureus, 344, 2 h): 0.8 µM
LD90 (Staphylococcus aureus [25]): 0.05 µM
MBC (Staphylococcus aureus [25]; Staphylococcus aureus, ATCC 12600, 2 h): 0.4 µM

From ChEMBL document CHEMBL1649280, “Activity of the novel peptide arminin against multiresistant human pathogens shows the considerable potential of phylogenetically ancient organisms as drug sources” (Antimicrob Agents Chemother, 2009)
